Screens deposited in PubChem BioAssay by Broad Institute.
KDM4C inh: inhibitors of GASC-1 (KDM4C) histone demethylase, primary screen, biochemical, single concentration HTS; Lysine-specific demethylase 4C (Homo sapiens), Q9H3R0; AID 720574, 2013; GST-KDM4C 2-372, H3K9me3 peptide, LANCE TR-FRET; 96,000 compounds, 0.15% hits; inhibition, % at 12.5 µM;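 active means mean replicate inhibition above about 25%, with at least 55% of replicates also reaching it, limit read from the data, passing the limit was not always enough; inconclusive means only one of those two conditions met; inactive means neither condition met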
Target sequence (Q9H3R0 2-372 limits assumed): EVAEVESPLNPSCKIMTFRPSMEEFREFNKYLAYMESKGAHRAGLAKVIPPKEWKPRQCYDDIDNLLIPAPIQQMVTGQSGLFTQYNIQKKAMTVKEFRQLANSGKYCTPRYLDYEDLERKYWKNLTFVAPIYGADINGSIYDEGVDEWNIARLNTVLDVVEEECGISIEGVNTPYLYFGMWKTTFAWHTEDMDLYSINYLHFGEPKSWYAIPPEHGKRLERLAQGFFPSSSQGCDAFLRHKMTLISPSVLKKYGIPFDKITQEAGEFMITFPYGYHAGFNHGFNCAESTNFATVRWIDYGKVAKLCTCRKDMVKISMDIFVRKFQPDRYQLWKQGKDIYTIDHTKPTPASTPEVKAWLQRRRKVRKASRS
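Material: GST-tagged GASC-1 (JMJD2C) catalytic fragment, aa 2-372. Input: enzyme final amount 10 nM. Medium: HEPES buffer, pH 7.5, plus ascorbate. Reagent: H3K9me3 peptide substrate, Fe(II), 2-oxoglutarate. Doses: single dose. Times: reaction 30 min RT, detection step 1 h RT. Measured by: LANCE TR-FRET. Evaluation: Fall in 671/618 emission ratio as inhibition.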
T cruzi growth-1: T. cruzi intracellular proliferation inhibitors, primary screen, cell-based, beta-gal Tulahuen parasites, NIH3T3 host, luminescence | T. cruzi beta-gal in NIH3T3, GalScreen luminescence, 90 h | inhibition, % at 8.34 µM | 77,000 compounds, 5.9% hits;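 active means mean inhibition above about 93%, with at least 55% of replicates each passing it, limit read from the data, passing the limit was not always enough; inconclusive means only one of those two conditions holds; inactive means neither condition holds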
IDH1 mut inh: inhibitors of IDH1 R132H reductase, primary screen, biochemical, plate reader, single point; inhibition, % at 10 µM; diaphorase/resazurin fluorescence, 60 min; 70,000 compounds, 0.18% hits; in the data active means inhibition above about 34%; inconclusive means no clear call, values can overlap the other calls; inactive means below about 11%;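 further: 0% = DMSO and 100% = no enzyme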
T cruzi growth-2: T. cruzi intracellular proliferation inhibitors, confirmation, cell-based, NIH3T3 host, beta-gal parasite, luminescence, cherry-pick. inhibition, % at 8.35 µM. shares compounds with T cruzi growth-1. T. cruzi beta-gal in NIH3T3, GalScreen luminescence, 90 h. 5,600 compounds, 72% hits;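 active means mean replicate inhibition above about 95% and at least 55% of replicates individually reaching it, limit read from the data; inconclusive means only one of the two criteria is met; inactive means neither criterion is met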
T cruzi growth-3: inhibitors of intracellular T. cruzi replication, confirmation, NIH3T3 host cells, beta-gal parasites, cherry-pick, set 2 | AID 651740, 2012 | shares compounds with T cruzi growth-1 | T. cruzi beta-gal in NIH3T3, GalScreen luminescence, 90 h | inhibition, % at 2.09 µM | 5,600 compounds, 21% hits;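 active means mean inhibition above about 95%, with at least 55% of replicates also reaching it, limit read from the data; inconclusive means meets just one of the two conditions; inactive means meets neither condition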;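 further: plate controls were neutral control median for no effect and positive control median for full effect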
3T3 cytotox: cytotoxicity in mouse NIH/3T3 fibroblasts, confirmation, cytotoxicity control for T. cruzi proliferation inhibitor project, cell-based, cherry-pick, single point; shares compounds with T cruzi growth-1; NIH/3T3 viability, CellTiter-Glo ATP luminescence, 90 h; cytotoxicity (signal decrease), % at 8.35 µM; 5,600 compounds, 14% hits; AID 651742, 2012;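 active means mean signal decrease across replicates above about 35% based on untreated-well scatter, with enough replicates individually passing, limit read from the data; inconclusive means no rule stated though some were filed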;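 further: 0% = median of neutral control wells and 100% = median of positive control wells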
3T3 cytotox 2: NIH/3T3 fibroblast cytotoxicity, confirmation, cytotoxicity control, cell-based, cherry-pick, single point, set 2. 5,600 compounds, 56% hits. NIH/3T3 viability, CellTiter-Glo ATP luminescence, 90 h. shares compounds with T cruzi growth-1. inhibition, % at 24.9 µM;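 active means mean loss of cell viability signal at or above a set limit, and enough replicates individually reaching it; inconclusive means meets only the mean limit or only the replicate share; inactive means meets neither condition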;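 further: 0% = median of neutral control wells and 100% = median of positive control wells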
The depositor's hits bear a star; ? = inconclusive; / = not tested or not shown. The entries come from a sample that favours hits as a whole.

SMILES	KDM4C inh	T cruzi growth-1	IDH1 mut inh	T cruzi growth-2	T cruzi growth-3	3T3 cytotox	3T3 cytotox 2
C[C@H](O)C#Cc1ccc([C@@H]2[C@H]3CN(C(=O)c4ccc5c(c4)OCO5)CCCCN3[C@H]2CO)cc1	1.6	32.5	/	/	/	/	/
CO[C@H](CN(C)C(=O)C1CC1)[C@@H](C)CN(C(=O)Nc1ccc(C(F)(F)F)cc1)[C@@H](C)CO	0.2	37.3	0.1	/	/	/	/
CN(C)C(=O)c1cccc(-c2ccc([C@H]3[C@@H](CO)N4CCCCN(Cc5cccnc5)C[C@H]34)cc2)c1	-0.8	?	/	107.2*	87.5	2.4	-16.1
C[C@@H]1CN([C@H](C)CO)C(=O)c2cc(NC(=O)C3CCCCC3)ccc2O[C@@H](C)CCCCO[C@@H]1CN(C)Cc1ccncc1	2.9	104.6*	3.1	56.2	10.6	-13.0	-6.5
C[C@@H]1CN([C@@H](C)CO)C(=O)c2cc(NC(=O)Nc3ccc(F)cc3)ccc2O[C@@H](C)CCCCO[C@H]1CN(C)CC1CC1	-2.6	80.9	5.1	/	/	/	/
CCNC(=O)C[C@H]1CC[C@@H]2[C@@H](COc3ccc(NC(=O)Nc4cccc(OC)c4)cc3C(=O)N2C)O1	0.6	31.3	/	/	/	/	/
COc1ccc2c3c(n(C)c2c1)[C@H](CO)N(C(=O)c1cccnc1)CC31CN(C)C1	0.1	/	/	/	/	/	/
C[C@@H]1CN([C@@H](C)CO)C(=O)c2cc(NS(=O)(=O)c3ccc(Cl)cc3)ccc2O[C@@H](C)CCCCO[C@H]1CN(C)Cc1ccncc1	2.5	?	/	101.8*	37.6	-11.5	16.3
CCN(CC(=O)Nc1ccccc1C(F)(F)F)S(=O)(=O)c1ccc(Cl)cc1	/	/	-0.4	/	/	/	/
O=C(C[C@@H]1CC[C@H](NC(=O)Nc2cccc(F)c2)[C@@H](CO)O1)NCC1CC1	8.6	50.9	0.2	/	/	/	/
CCCN1C[C@@H](C)[C@@H](OC)CN(C)C(=O)c2ccc(NC(=O)C3CCC3)cc2OC[C@H]1C	0.6	2.0	0.1	/	/	/	/
COc1cccc(-c2ccc3c(c2)O[C@@H](CN(C)C(=O)C2CCCCC2)[C@H](C)CN([C@H](C)CO)S3(=O)=O)c1	-0.5	104.5*	/	96.1*	36.2	28.6	91.2*
C[C@@H]1CN([C@@H](C)CO)C(=O)c2c(c3ccccc3n2C)-c2ccccc2CO[C@H]1CN(C)Cc1cccnc1	-0.5	91.7	/	/	/	/	/
CCC(=O)N1CC2(CCN(C(=O)c3cccnc3)CC2)c2c([nH]c3cc(OC)ccc23)[C@@H]1CO	-0.3	/	/	/	/	/	/
C[C@H]1CCCCO[C@H](CN(C)C(=O)Nc2cccc3ccccc23)[C@@H](C)CN([C@@H](C)CO)C(=O)c2cc(NS(=O)(=O)c3ccc(F)cc3)ccc2O1	-3.5	87.6	2.7	/	/	/	/
O=C(C[C@@H]1CC[C@H]2[C@@H](COC[C@H](O)CN2C(=O)Nc2cccc(Cl)c2)O1)NCCCN1CCOCC1	-0.8	-3.2	/	/	/	/	/
COc1cccc(C(=O)Nc2ccc3c(c2)C(=O)N(C)C[C@@H](OC)[C@@H](C)CN(CCc2ccccc2)[C@H](C)CO3)c1	2.3	61.4	-0.3	/	/	/	/
C[C@@H]1CN([C@@H](C)CO)C(=O)Cc2cc(NC(=O)CCCN(C)C)ccc2O[C@@H]1CN(C)CC1CCCCC1	0.5	-5.2	/	/	/	/	/
C[C@H]1CN([C@@H](C)CO)C(=O)c2cc(C#CCN(C)C)cnc2O[C@H]1CN(C)Cc1ccc(-c2ccccc2)cc1	1.8	78.7	/	/	/	/	/
O=C(CCN1CCCCC1)N[C@H]1CC[C@@H](CCn2cc(-c3ccccc3)nn2)O[C@H]1CO	0.6	-4.8	0.1	/	/	/	/
CC(C)C#Cc1ccc2c(c1)O[C@@H](CN(C)C(=O)NC(C)C)[C@H](C)CN([C@@H](C)CO)S2(=O)=O	0.6	70.7	4.2	/	/	/	/
COc1ccc(S(=O)(=O)Nc2ccc3c(c2)C(=O)N([C@H](C)CO)C[C@H](C)[C@H](CN(C)Cc2ccc4c(c2)OCO4)OCCCC[C@H](C)O3)cc1	1.0	?	/	103.3*	?	6.3	105.3*
CC(C)NC(=O)N1[C@H](C#N)[C@H](c2ccc(C#CC3CCCCC3)cc2)[C@@H]1CO	-3.7	92.7	/	/	/	/	/
C[C@@H]1CN([C@H](C)CO)S(=O)(=O)c2ccc(-c3ccncc3)cc2O[C@@H]1CN(C)C(=O)c1cccc(F)c1	0.5	104.3*	0.7	88.9	53.8	9.2	55.2*
CNC[C@H]1Oc2cc(C#Cc3ccc(F)cc3)ccc2S(=O)(=O)N([C@H](C)CO)C[C@@H]1C	-4.9	/	1.4	/	/	/	/
SMILES	KDM4C inh	T cruzi growth-1	IDH1 mut inh	T cruzi growth-2	T cruzi growth-3	3T3 cytotox	3T3 cytotox 2
O=C(C1CCCCC1)N1CC[C@@H]2[C@H]1c1cc(C#Cc3ccc(F)cc3)ccc1N[C@@H]2CO	-1.9	105.9*	/	104.1*	81.3	13.1	104.2*
COc1ccc(S(=O)(=O)N(C)C[C@@H]2Oc3cc(C#CC4CC4)ccc3S(=O)(=O)N([C@H](C)CO)C[C@H]2C)cc1	-0.1	105.6*	/	103.3*	66.8	37.5*	47.0*
C[C@@H]1CCCCO[C@@H](CN(C)S(=O)(=O)c2ccc(F)cc2)[C@H](C)CN([C@H](C)CO)C(=O)c2cc(NC(=O)C3CCCCC3)ccc2O1	0.4	101.0*	/	107.5*	64.9	12.8	-8.0
C[C@@H]1CN([C@@H](C)CO)C(=O)c2cc(NC(=O)CCC(F)(F)F)ccc2O[C@@H](C)CCCCO[C@@H]1CN(C)Cc1ccncc1	-1.0	74.0	/	/	/	/	/
COCC(=O)NC[C@H]1N[C@H](CO)[C@@H]1c1ccc(C#CC2CCCCC2)cc1	-0.2	/	/	/	/	/	/
CC1CC(=O)C2=C(C1)C(Cl)C(O)C1(O)C2C(=O)c2cccc(O)c2C1O (stereo not given)	/	/	1.4	/	/	/	/
O=C(CCCCCC(=O)N/N=C/c1ccc(O)cc1O)NO	/	/	-0.2	/	/	/	/
O=C(Cc1ccccc1[N+](=O)[O-])Nc1ccccc1C(=O)NC1CCCCC1	/	/	0.2	/	/	/	/
COc1ccc(C#Cc2ccc([C@H]3[C@@H](CO)N4CCCCN(C(=O)Nc5ccccc5F)C[C@@H]34)cc2)cc1	-1.6	139.8*	/	?	114.2*	?	40.1*
